Measurements from article PMC9050788 (European Journal of Drug Metabolism and Pharmacokinetics, 2022).
Entries after “also recorded” stand apart in the source; their conditions may differ.

Key:
[1] = Phase I DDI study of abrocitinib with probenecid; assay type: in vivo, human
Single vs multiple-dose = assay type: in vivo, human; conditions: for Contribution to the total active moiety (unbound, adjusted for relative potencies): at steady state with 200 mg QD dosing; for Mean (SD) plasma concentration: abrocitinib 200 mg once daily
[2] = plasma protein binding; ref data on file; cited from earlier work
[3] = after a single oral dose of abrocitinib; ref data on file; cited from earlier work
[4] = tested on: organic anion transporter 3 (OAT3); conditions: in vitro transporter profiling; ref data on file; cited from earlier work
[5] = Phase I DDI study of abrocitinib with rifampin; assay type: in vivo, human
[6] = Phase I DDI study of abrocitinib with fluvoxamine; assay type: in vivo, human
[7] = Phase I DDI study of abrocitinib with fluconazole; assay type: in vivo, human
[8] = Safety across the three phase I DDI studies; assay type: in vivo, human; conditions: all three studies, healthy volunteers
Summary of the method: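 Safety population comprised all subjects receiving at least one dose of study medication. Adverse events were summarised descriptively.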

[9] = tested on: cytochrome P450 (CYP) 2C19; conditions: CYP2C19; data on file; cited from earlier work
CYP2C9 = conditions: data on file; cited from earlier work
CYP3A4 = conditions: data on file; cited from earlier work
CYP2B6 = conditions: data on file; cited from earlier work
[10] = cited from earlier work
[11] = population analyses; ref data on file; cited from earlier work
[12] = with probenecid vs abrocitinib alone, active moiety unbound
[13] = Probenecid 1000 mg BID (n = 12)
[14] = Abrocitinib 100 mg single dose (n = 12), fluvoxamine study
[15] = Abrocitinib 100 mg single dose + fluvoxamine 50 mg QD (n = 12)
[16] = with fluvoxamine vs abrocitinib alone, active moiety unbound
[17] = Abrocitinib 100 mg single dose (n = 12), fluconazole study
[18] = Abrocitinib 100 mg single dose + fluconazole 200 mg QD (n = 12)
[19] = with fluconazole vs abrocitinib alone, active moiety unbound
[20] = Abrocitinib 100 mg single dose (n = 12), rifampin study
[21] = Abrocitinib 200 mg single dose + Rifampin 600 mg QD (n = 12)
[22] = with rifampin vs abrocitinib alone, active moiety unbound
[23] = Abrocitinib 100 mg single dose (n = 12), probenecid study
[24] = Abrocitinib 200 mg single dose + Probenecid 1000 mg BID (n = 12)

## CN(c1ncnc2[nH]ccc12)[C@H]1C[C@@H](NS(=O)(=O)CCCO)C1 [M1]
[1]; [12]
  Increase in Cmax: 1.4 fold
Single vs multiple-dose
  Contribution to the total active moiety (unbound, adjusted for relative potencies): ~ 10%
[2]
  Fraction unbound in plasma (fu): 0.63
[3]
  Share of circulating species: 11%
[4]
  Substrate of OAT3: substrates; also recorded: in part a substrate

## CO[C@H]1/C=C/O[C@@]2(C)Oc3c(C)c(O)c4c(O)c(c(/C=N/N5CCN(C)CC5)c(O)c4c3C2=O)NC(=O)/C(C)=C\C=C\[C@H](C)[C@H](O)[C@@H](C)[C@@H](O)[C@@H](C)[C@H](OC(C)=O)[C@@H]1C [Rifampin, reference compound]
[5]; Rifampin 600 mg QD (n = 12)
  Subjects with TEAEs: 10 (83.3) n (%)
  Subjects with TRAEs: 10 (83.3) n (%)

## CCCN(CCC)S(=O)(=O)c1ccc(C(=O)O)cc1 [Probenecid, reference compound]
[1]; [13]
  Subjects with TEAEs: 2 (16.7) n (%)
  Subjects with TRAEs: 2 (16.7) n (%)

## CC(O)CS(=O)(=O)N[C@H]1C[C@@H](N(C)c2ncnc3[nH]ccc23)C1 (stereo partly shown) [M2]
[1]; [12]
  Increase in AUCinf: 2.2 fold
  Increase in Cmax: 1.3 fold
Single vs multiple-dose
  Contribution to the total active moiety (unbound, adjusted for relative potencies): ~ 30%
[2]
  Fraction unbound in plasma (fu): 0.71
[3]
  Share of circulating species: 12%
[4]
  Substrate of OAT3: substrates; also recorded: in part a substrate

## CCCS(=O)(=O)N[C@H]1C[C@@H](N(C)c2ncnc3[nH]ccc23)C1 [Abrocitinib, N-{cis-3-[Methyl(7H-pyrrolo[2,3-d]pyrimidin-4-yl)amino]cyclobutyl}propane-1-sulfo namide]
[6]; [14]
  Subjects with TEAEs: 3 (25.0) n (%)
  Subjects with TRAEs: 3 (25.0) n (%)
[6]; [15]
  Subjects with TEAEs: 6 (50.0) n (%)
  Subjects with TRAEs: 3 (25.0) n (%)
[6]; [16]
  Increase in AUCinf: 2.8 fold
  Increase in Cmax: 1.8 fold
[7]; [17]
  Subjects with TEAEs: 2 (16.7) n (%)
  Subjects with TRAEs: 2 (16.7) n (%)
[7]; [18]
  Subjects with TEAEs: 7 (58.3) n (%)
  Subjects with TRAEs: 6 (50.0) n (%)
[7]; [19]
  Increase in AUCinf: 4.8 fold
  Increase in Cmax: 1.9 fold
[5]; [20]
  Subjects with TEAEs: 2 (16.7) n (%)
  Subjects with TRAEs: 2 (16.7) n (%)
[5]; [21]
  Subjects with TEAEs: 4 (33.3) n (%)
  Subjects with TRAEs: 4 (33.3) n (%)
[5]; [22]
  Decrease in AUCinf: 87.6%
  Decrease in Cmax: 79.1%
[1]; [23]
  Subjects with TEAEs: 6 (50.0) n (%)
  Subjects with TRAEs: 2 (16.7) n (%)
[1]; [24]
  Subjects with TEAEs: 5 (41.7) n (%)
  Subjects with TRAEs: 4 (33.3) n (%)
[1]; [12]
  Increase in Cmax: 1.2 fold
Single vs multiple-dose; before dosing on Day 2
  Mean (SD) plasma concentration: 9.16 (7.96) ng/mL
Single vs multiple-dose; before dosing on Day 3
  Mean (SD) plasma concentration: 15.01 (21.38) ng/mL
Single vs multiple-dose; before dosing on Day 4
  Mean (SD) plasma concentration: 14.95 (15.88) ng/mL
Single vs multiple-dose; human, plasma, oral, 200 mg
  concentration at 24 h: 11.3 ng/mL
Single vs multiple-dose; once-daily administration, achieved by Day 3 of dosing
  Time to steady-state plasma concentrations: ≤ 48 h
[8]
  Serious or severe adverse events: No serious or severe adverse events
[9]
  Contribution to abrocitinib metabolism: 53%
CYP2C9
  Contribution to abrocitinib metabolism: 30%
CYP3A4
  Contribution to abrocitinib metabolism: 11%
CYP2B6
  Contribution to abrocitinib metabolism: 6%
[10]
  Parent drug excreted unchanged in the urine: 1.0–4.4%
[3]
  Share of circulating species: 26%
[4]
  Substrate of OAT3: not a substrate
[11]
  Sex-related differences in pharmacokinetics: no sex-related differences
